Laboratory results as given in ChEMBL document CHEMBL2057182, “Synthesis and biological evaluation of α-methylidene-δ-lactones with 3,4-dihydrocoumarin skeleton” (Bioorg Med Chem, 2012).
≈ marks a conversion by molar mass, not a printed value.

How the values were obtained:
HL-60 = assay: Cytotoxicity against human HL60 cells after 48 hrs by MTT assay; assay type: functional, cell-based; conditions: HL-60, 48 h
In short: (§1)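 ECACC cells; leukemias in RPMI 1640, MCF-7 and HT-29 in DMEM, each with 10% heat-inactivated FBS plus penicillin/streptomycin, 37 °C, 5% CO2. 8 × 10^3 cells/well seeded, compounds added after 24 h at 10^-7 to 10^-3 M (DMSO diluted in medium) for 48 h. MTT 2 h, formazan dissolved in DMSO, A560 against untreated control. IC50 from concentration–response curves, mean ± SD of at least three experiments.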

NALM-6 = assay: Cytotoxicity against human NALM6 cells after 48 hrs by MTT assay; assay type: functional, cell-based; conditions: NALM-6, 48 h; in short: as §1
MCF7 = assay: Cytotoxicity against human MCF7 cells after 48 hrs by MTT assay; assay type: functional, cell-based; conditions: MCF7, 48 h; in short: as §1
HT-29 = assay: Cytotoxicity against human HT-29 cells after 48 hrs by MTT assay; assay type: functional, cell-based; conditions: HT-29, 48 h; in short: as §1
HUVEC = assay: Cytotoxicity against human HUVEC cells after 48 hrs by MTT assay; assay type: cell-based
In short: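 HUVECs cultured as the supplier directs, used at passages 3–8, 37 °C, 5% CO2. Seeded at 8 × 10^3/well, treated after 24 h with compounds at 10^-7 to 10^-3 M (DMSO diluted in complete medium) for 48 h. MTT 2 h, DMSO-solubilized formazan read at 560 nm against untreated cells. IC50 from concentration–response curves, at least three experiments.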

Escherichia coli = assay: Antibacterial activity against Escherichia coli NCTC 8196 after 24 hrs by broth microdilution assay; assay type: functional; conditions: NCTC 8196, 24 h
In short: (§2)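 MIC by broth microdilution per CLSI, compounds from 20.0 mg/mL DMSO stocks tested at 3.125–400.0 µg/mL (eight twofold dilutions) in Mueller-Hinton broth or RPMI-1640. MIC is the concentration that inhibits growth during 24 h culture, turbidity equal to blank A600 (0.06). Highest final DMSO 2.0%.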

Pseudomonas aeruginosa = assay: Antibacterial activity against Pseudomonas aeruginosa NCTC 6749 after 24 hrs by broth microdilution assay; assay type: functional; conditions: NCTC 6749, 24 h; in short: as §2
Candida albicans = assay: Antifungal activity against Candida albicans ATCC 10231 after 24 hrs by broth microdilution assay; assay type: functional; conditions: ATCC 10231, 24 h; in short: as §2
Enterococcus faecalis = assay: Antibacterial activity against Enterococcus faecalis ATCC 29212 after 24 hrs by broth microdilution assay; assay type: functional; conditions: ATCC 29212, 24 h; in short: as §2
Staphylococcus aureus [1] = assay: Antibacterial activity against methicillin-sensitive Staphylococcus aureus ATCC 29213 after 24 hrs by broth microdilution assay; assay type: functional; conditions: ATCC 29213, 24 h
In short: (§3)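 Broth microdilution in Mueller-Hinton broth, compounds from 20.0 mg/mL DMSO stocks tested over 3.125–400.0 µg/mL (eight twofold dilutions), DMSO at most 2.0% final. MIC is the lowest concentration inhibiting growth over 24 h culture, with turbidity equal to the A600 of a medium blank (0.06). Run under CLSI guidance with ATCC quality-control strains.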

Staphylococcus aureus [2] = assay: Antibacterial activity against methicillin-resistant Staphylococcus aureus A3 patient isolate after 24 hrs by broth microdilution assay; assay type: functional; conditions: A3, 24 h; in short: as §3
Staphylococcus aureus [3] = assay: Antibacterial activity against methicillin-resistant Staphylococcus aureus A7 patient isolate after 24 hrs by broth microdilution assay; assay type: functional; conditions: A7, 24 h; in short: as §3
Staphylococcus aureus [4] = assay: Antibacterial activity against methicillin-resistant Staphylococcus aureus D5 patient isolate after 24 hrs by broth microdilution assay; assay type: functional; conditions: D5, 24 h; in short: as §3
Staphylococcus aureus [5] = assay: Antibacterial activity against methicillin-sensitive Staphylococcus aureus ATCC 29213 incubated for 24 hrs followed by washout measured after 24 hrs by broth microdilution assay; assay type: functional; conditions: ATCC 29213, 24 h
In short: (§4)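 MBC: after the 24 h broth microdilution MIC run (3.125–400.0 µg/mL in Mueller-Hinton broth, DMSO at most 2.0%), 10 µL from the MIC, 2× MIC and 4× MIC wells was subcultured into compound-free broth for 24 h. MBC is the lowest concentration with no visible growth, i.e. at least 99.9% kill of the original inoculum; bactericidal if MBC is at most 4× MIC.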

Staphylococcus aureus [6] = assay: Antibacterial activity against methicillin-resistant Staphylococcus aureus A3 patient isolate incubated for 24 hrs followed by washout measured after 24 hrs by broth microdilution assay; assay type: functional; conditions: A3, 24 h; in short: as §4
Staphylococcus aureus [7] = assay: Antibacterial activity against methicillin-resistant Staphylococcus aureus A7 patient isolate incubated for 24 hrs followed by washout measured after 24 hrs by broth microdilution assay; assay type: functional; conditions: A7, 24 h; in short: as §4
Staphylococcus aureus [8] = assay: Antibacterial activity against methicillin-resistant Staphylococcus aureus D5 patient isolate incubated for 24 hrs followed by washout measured after 24 hrs by broth microdilution assay; assay type: functional; conditions: D5, 24 h; in short: as §4
[9] = Therapeutic index ratio of IC50 for human HUVEC cells to IC50 for human HL60 cells; assay type: cell-based; conditions: HUVEC cells versus HL60 cells
[10] = Therapeutic index ratio of IC50 for human HUVEC cells to IC50 for human NALM6 cells; assay type: cell-based; conditions: HUVEC cells versus NALM6 cells, read-out: Ratio IC50
[11] = Therapeutic index ratio of IC50 for human HUVEC cells to IC50 for human MCF7 cells; assay type: cell-based; conditions: HUVEC cells versus MCF7 cells, read-out: Ratio IC50

| SMILES | IC50 (HL-60) [µM] | IC50 (NALM-6) [µM] | IC50 (MCF7) [µM] | IC50 (HT-29) [µM] | IC50 (HUVEC) [µM] | other results |
| --- | --- | --- | --- | --- | --- | --- |
| C=C1C(=O)Oc2cc(OC)ccc2C1C (centres undefined) | 54.5 | 53.6 | 73 | 70 | 57.4 | – |
| C=C1C(=O)Oc2cc(OC)ccc2C1CCCC (centres undefined) | 5.4 | 6.2 | 7.1 | 10.2 | 5.1 | MIC (Escherichia coli): > 400 µg/mL; MIC (Pseudomonas aeruginosa): > 400 µg/mL; MIC (Candida albicans): > 400 µg/mL; MIC (Enterococcus faecalis): 200 µg/mL (≈ 812 µM); MIC (Staphylococcus aureus [1]): 50 µg/mL (≈ 203 µM); MIC (Staphylococcus aureus [2]): 50 µg/mL (≈ 203 µM); MIC (Staphylococcus aureus [3]): 50 µg/mL (≈ 203 µM); MIC (Staphylococcus aureus [4]): 50 µg/mL (≈ 203 µM); MBC (Staphylococcus aureus [5]): 100 µg/mL (≈ 406 µM); MBC (Staphylococcus aureus [6]): 100 µg/mL (≈ 406 µM); MBC (Staphylococcus aureus [7]): 100 µg/mL (≈ 406 µM); MBC (Staphylococcus aureus [8]): 200 µg/mL (≈ 812 µM) |
| C=C1C(=O)Oc2cc(OC)ccc2C1C(C)C (centres undefined) | 0.56 | 0.85 | 0.87 | 1.7 | 3.12 | selectivity ratio [9]: 5.6; selectivity ratio [10]: 4; selectivity ratio [11]: 4; MIC (Escherichia coli): > 400 µg/mL; MIC (Pseudomonas aeruginosa): > 400 µg/mL; MIC (Candida albicans): > 400 µg/mL |
| C=CC1C(=C)C(=O)Oc2cc(OC)ccc21 (centres undefined) | 51.7 | 56.6 | 62 | 42 | 57.3 | – |
| C=C1C(=O)Oc2cc(OC)cc(OC)c2C1C (centres undefined) | 5.2 | 6 | 4.1 | 7.2 | – | – |
| C=C1C(=O)Oc2cc(OC)cc(OC)c2C1CCCC (centres undefined) | 3.4 | 4.6 | 3.3 | 5.2 | – | – |
| C=C1C(=O)Oc2cc(OC)cc(OC)c2C1C(C)C (centres undefined) | 1.3 | 3 | 2.1 | 2.2 | – | – |
| C=CC1C(=C)C(=O)Oc2cc(OC)cc(OC)c21 (centres undefined) | 8.4 | 9.3 | 6.2 | 5.9 | – | – |
| C=C1C(=O)Oc2cc3c(cc2C1C)OCO3 (centres undefined) | 59.4 | 60.7 | 40.9 | 38.4 | – | – |
| C=C1C(=O)Oc2cc3c(cc2C1CCCC)OCO3 (centres undefined) | 0.75 | 0.6 | 0.54 | 1.8 | – | – |
| C=C1C(=O)Oc2cc3c(cc2C1C(C)C)OCO3 (centres undefined) | 3.3 | 0.7 | 0.87 | 1.5 | – | – |
| C=CC1C(=C)C(=O)Oc2cc3c(cc21)OCO3 (centres undefined) | 7.85 | 7.82 | 9.8 | 6.2 | – | – |
| C=C1C(=O)Oc2ccc3ccccc3c2C1C (centres undefined) | 4.8 | 5.5 | 5.17 | 7.26 | 6.69 | – |
| C=C1C(=O)Oc2ccc3ccccc3c2C1CCCC (centres undefined) | 0.72 | 2.1 | 2.75 | 2.9 | 3.83 | MIC (Escherichia coli): > 400 µg/mL; MIC (Pseudomonas aeruginosa): > 400 µg/mL; MIC (Candida albicans): > 400 µg/mL; MIC (Enterococcus faecalis): 25 µg/mL (≈ 93.9 µM); MIC (Staphylococcus aureus [1]): 6.25 µg/mL (≈ 23.5 µM); MIC (Staphylococcus aureus [2]): 3.12 µg/mL (≈ 11.7 µM); MIC (Staphylococcus aureus [3]): 6.25 µg/mL (≈ 23.5 µM); MIC (Staphylococcus aureus [4]): 3.12 µg/mL (≈ 11.7 µM); MBC (Staphylococcus aureus [5]): 12.5 µg/mL (≈ 46.9 µM); MBC (Staphylococcus aureus [6]): 6.25 µg/mL (≈ 23.5 µM); MBC (Staphylococcus aureus [7]): 6.25 µg/mL (≈ 23.5 µM); MBC (Staphylococcus aureus [8]): 6.25 µg/mL (≈ 23.5 µM) |
| C=C1C(=O)Oc2ccc3ccccc3c2C1C(C)C (centres undefined) | 0.7 | 0.72 | 0.48 | 2.67 | 4.03 | selectivity ratio [9]: 5.8; selectivity ratio [10]: 5.6; selectivity ratio [11]: 8; MIC (Escherichia coli): > 400 µg/mL; MIC (Pseudomonas aeruginosa): > 400 µg/mL; MIC (Candida albicans): > 400 µg/mL |
| C=CC1C(=C)C(=O)Oc2ccc3ccccc3c21 (centres undefined) | 5.7 | 6 | 4.7 | 9.7 | 6.1 | – |
| C=C1C(=O)Oc2ccc3ccc(O)cc3c2C1C (centres undefined) | 5.81 | 5.77 | 6.22 | 4.3 | – | – |
| C=C1C(=O)Oc2ccc3ccc(O)cc3c2C1CCCC (centres undefined) | 0.62 | 0.56 | 1.88 | 1.73 | – | – |
| C=C1C(=O)Oc2ccc3ccc(O)cc3c2C1C(C)C (centres undefined) | 0.58 | 0.59 | 0.36 | 0.49 | – | – |
| C=CC1C(=C)C(=O)Oc2ccc3ccc(O)cc3c21 (centres undefined) | 3.43 | 0.79 | 4.8 | 6.5 | – | – |
